Assay outcomes (PubChem BioAssay)
An excerpt weighted towards active compounds, which were near 0.38% of everything screened.
GSK3A inh: inhibitors of human GSK-3 alpha kinase. ADP-Glo luminescence, 60 min. inhibition, % at 10 µM. P49840. AID 2650. hit rate 0.1% among 320,000;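 active = more than half of replicates show inhibition above 20%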;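 also: GST-tagged GSK-3 alpha with peptide substrate and 25 µM ATP; 0% = DMSO neutral wells and 100% = GW8510 positive control wells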
STK33 kinase inh: blocks human STK33 kinase activity; Q9BYT3; hit rate 0.073% among 320,000; inhibition, % at 10 µM; AID 2661; purified STK33, MBP phosphorylation, ADP-Glo luminescence;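 active = inhibition at or above 25%, using the most active replicate where run in duplicate; inactive = inhibition below 25%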
Target sequence (Q9BYT3 whole entry, looked up): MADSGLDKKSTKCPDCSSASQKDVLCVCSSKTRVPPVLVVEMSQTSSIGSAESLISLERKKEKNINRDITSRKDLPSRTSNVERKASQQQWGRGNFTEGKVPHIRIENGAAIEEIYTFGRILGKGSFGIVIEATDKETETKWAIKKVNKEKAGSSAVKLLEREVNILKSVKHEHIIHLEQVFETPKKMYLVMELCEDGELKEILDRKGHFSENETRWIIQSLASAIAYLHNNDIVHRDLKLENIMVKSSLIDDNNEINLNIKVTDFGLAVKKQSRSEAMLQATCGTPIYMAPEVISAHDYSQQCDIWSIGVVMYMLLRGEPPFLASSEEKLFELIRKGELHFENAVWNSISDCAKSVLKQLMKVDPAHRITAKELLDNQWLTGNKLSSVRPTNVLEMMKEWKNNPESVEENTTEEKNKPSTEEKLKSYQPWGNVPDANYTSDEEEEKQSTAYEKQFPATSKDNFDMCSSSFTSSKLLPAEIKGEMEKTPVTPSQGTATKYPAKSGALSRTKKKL
procasp3 activ: activates human procaspase-3 | P42574 | recombinant procaspase-3 D3A, Ac-DEVD-pNA absorbance 405 nm | activation, % at 8.5 µM | hit rate 0.11% among 330,000 | AID 463141;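 active = activation above the mean of all tested compounds plus 3 SD, cut at about 21% in these data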;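 also: 0% = DMSO alone and 100% = DMSO wells spiked with extra 5 µM PC-3 D3A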
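Assay system: Autoprocessing-dead procaspase-3 D3A mutant enzyme; also added: Ac-DEVD-pNA; doses: one concentration, 8.5 µM nominal, 0.8% DMSO; times: 1 h compound preincubation, 2 h substrate hydrolysis at 25 °C; technique: 405 nm absorbance of p-nitroaniline, reads at 0 and 120 min; measure: % activation between DMSO and enzyme-spiked controls; repeats: single replicate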
GSK3B inh: blocks human GSK3beta kinase activity; AID 2097; GST-GSK3beta kinase, ADP-Glo luminescence, 60 min; stronger effect = lower value; hit rate 0.038% among 300,000; activity score (negative = inhibition), % at 10 µM;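 active = more than half of replicate wells score below -50%, meaning over 50% inhibition versus plate controls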;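 also: 0% = median DMSO wells and -100% = median GW8510 positive control wells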
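Assay system: GST-fused GSK3beta enzyme, cell-free / Medium: Tris pH 7.5 buffer with MgCl2, DTT, BSA, heparin / Also added: peptide substrate plus 25 µM ATP (final) / Compound: 10 µM single point / Timing: kinase reaction with compound 60 min at room temperature / Detection: ADP-Glo luminescence / Benchmarks: DMSO neutral wells and GW8510 at 20 µM as positive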
Bfl-1 A1 inh: inhibitors of the anti-apoptotic protein A1, read as caspase activation; AID 2462; hit rate 0.066% among 330,000; MEF A1-2A-BIM cells, Caspase-Glo 3/7 luminescence, 3 h; percent of clofoctol response, vehicle zero; caspase activation, % (concentration not given with the values);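 active = over half of replicate activation scores above 10%, or exactly half above 10 with the replicate mean above 10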
procasp7 counter: counter-screen: procaspase-7 (human) activation. P55210. recombinant procaspase-7, Ac-DEVD-pNA absorbance 405 nm; D23A/D198A/D206A triple mutant, cannot self-cleave; scale: DMSO 0, 5 µM enzyme 100. activation, % at 8.5 µM. hit rate 0.093% among 330,000;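 active = percent activation above the screen-wide mean plus 3 SD, cut at about 25% in these data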
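Assay system: Uncleavable procaspase-7 mutant enzyme | Input: 2 µM procaspase-7 mutant as dispensed | Timing: 1 h compound preincubation, 2 h substrate cleavage, 25 °C | Repeats: One well per compound | Control set: DMSO wells as 0%, DMSO with 5 µM added PC-7 as 100% | Technique: Epi-absorbance of released pNA at 405 nm, two timepoints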
PC3 D3A act: activates human procaspase-3, dual activator counter-screen; 290 tested, under 10 active; activation, % at 8.5 µM; shares compounds with procasp7 counter; recombinant PC-3 D3A, Ac-DEVD-pNA absorbance 405 nm; aspartates 9, 28, 175 changed to alanine; 100% = enzyme control; AID 493114;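 active = mean percent activation across triplicates above a set limit taken from the earlier primary procaspase-3 screen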;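 also: 0% = DMSO wells and 100% = DMSO wells with 5 µM added PC-3 D3A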
Procasp7 act: confirmation of dual procaspase activators: human procaspase-7 activation | AID 493115 | 290 tested, under 10 active | recombinant procaspase-7, Ac-DEVD-pNA absorbance 405 nm; D23A/D198A/D206A mutant that cannot self-cleave | activation, % at 8.5 µM | shares compounds with procasp7 counter;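 active = mean activation above a set limit carried over from the earlier primary screen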;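 also: 0% = DMSO only and 100% = DMSO with added 5 µM PC-7 enzyme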
An asterisk follows results filed as active; ? = inconclusive; · = not tested or not shown.

SMILES | GSK3A inh | STK33 kinase inh | procasp3 activ | GSK3B inh | Bfl-1 A1 inh | procasp7 counter | PC3 D3A act | Procasp7 act
O=c1c(-c2nc3ccccc3s2)cccn1Cc1ccccc1 | 0 | -1 | 6 | 2 | 0 | 56* | -29 | -35
COc1ccc(C2CC(c3ccccc3)=NN2c2ccc(S(N)(=O)=O)cc2)cc1OC (centres undefined) | 5 | -1 | 10 | 0 | -1 | 26* | -29 | -36
CC1CN(C(=O)c2cccn(Cc3c(Cl)cccc3Cl)c2=O)CC(C)O1 (centres undefined) | -1 | 0 | 1 | 0 | 0 | -2 | · | ·
NS(=O)(=O)c1ccc(N2N=C(c3ccccc3)CC2c2cccc(Br)c2)cc1 (centres undefined) | · | · | 29* | · | · | 32* | -31 | -34
COc1ccc(OC)c(/C=C/C(=O)Nc2cccc(S(=O)(=O)NC3=NCCCCC3)c2)c1 | -7 | -1 | 26* | · | 0 | 85* | 1 | 0
O=C(c1ccco1)c1cc2c(ccc3ccccc32)oc1=O | 1 | 1 | 9 | 0 | -1 | 26* | -7 | -8
NS(=O)(=O)c1ccc(N2N=C(c3ccc(Br)cc3)CC2c2ccc(F)cc2)cc1 (centres undefined) | -2 | 0 | 3 | 4 | 0 | 20 | · | ·
Nc1nnn(CC(=O)N/N=C/c2cn[nH]c2-c2ccccc2)n1 | 0 | -1 | -3 | 6 | 0 | 0 | · | ·
COc1ccc(C(=O)N2CC(c3ccc(Cl)cc3)CC2=O)cc1 (centres undefined) | 0 | -2 | -2 | 0 | 0 | 4 | · | ·
CC(=O)c1ccc(/C=C/c2nc3ccccc3n2C)o1 | 5 | 1 | -3 | 2 | -5 | -5 | · | ·
NS(=O)(=O)c1ccc(N2N=C(c3ccccc3)CC2c2cccc(F)c2)cc1 (centres undefined) | -2 | -2 | 40* | 2 | 0 | 67* | -30 | -37
COc1ccc(OC)c(N=Cc2c(O)c3ccccc3oc2=O)c1 | -35 | -4 | 14 | 0 | 1 | 9 | · | ·
COC(=O)c1cccc(N(CC(=O)NC2CCCC2)C(=O)CCC(=O)Nc2cc(C)on2)c1 | -2 | -1 | 0 | -1 | 1 | 57* | 3 | -1
COC(=O)c1cc(=O)n2c(sc3ccccc32)c1C#N | 4 | 0 | 19 | 3 | 1 | 26* | -29 | -35
CCOC(=O)Cc1nc2ccccc2[nH]1 | -1 | -2 | 21 | -1 | 0 | 79* | 3 | -1
OC[C@@H]1[C@@H](c2ccc(F)cc2)C(c2ccccc2)=NN1c1ccccc1 | · | · | 30* | · | · | 34* | -30 | -35
O=C1OCCN1C(=O)[C@H]1[C@H](c2ccc(Cl)cc2)C(c2ccccc2)=NN1c1ccccc1 | · | · | -4 | · | · | -5 | · | ·
CC1CCC(C(C)C)C(OC(=O)COC(=O)c2cc(O)ccc2N)C1 (centres undefined) | -2 | -1 | 41* | -2 | 0 | 50* | -30 | -35
CSc1ccccc1NC(=O)c1cc2c(=O)n3ccccc3nc2s1 | 0 | -1 | -6 | 1 | ? | 39* | -29 | -35
CCCCNC(=O)c1cc2c(=O)n3cccc(C)c3nc2s1 | -2 | 0 | 3 | 0 | -9 | 8 | · | ·
C=CCN(c1ccccc1)S(=O)(=O)c1cccc(C(=O)OCC(=O)NCCOC)c1 | -4 | 0 | -6 | 3 | 0 | -5 | · | ·
Cc1ccc(NS(=O)(=O)c2ccc(-n3cccn3)cc2)nc1 | -3 | 1 | 3 | 0 | 1 | -10 | · | ·
COc1ccc(N=Cc2c(O)c3ccccc3oc2=O)cc1 | -1 | 1 | 9 | -4 | -1 | 12 | · | ·
COc1ccc2c(-c3ccc(S(N)(=O)=O)cc3)c(-c3ccc(S(C)(=O)=O)cc3)sc2c1 | · | · | 23* | · | · | 44* | -28 | -38
N#CCCN(Cc1ccccc1)C(=S)Nc1ccccc1 | -5 | -1 | -2 | -5 | 1 | 1 | · | ·
SMILES | GSK3A inh | STK33 kinase inh | procasp3 activ | GSK3B inh | Bfl-1 A1 inh | procasp7 counter | PC3 D3A act | Procasp7 act
COc1ccccc1-c1cc(-c2ccccc2)nc(SC(C(N)=O)c2ccccc2)c1C#N (centres undefined) | -5 | -2 | 1 | 1 | -1 | 1 | · | ·
COCCNC(=O)Cn1nc(-c2ccccc2F)ccc1=O | · | · | · | 1 | · | · | · | ·
COc1ccc(C(=O)C2CN(c3ccccc3)CC2c2ccc(Cl)cc2)cc1 (centres undefined) | -3 | 0 | 14 | 1 | 0 | 29* | 3 | 2
O=C(CSCc1ccc(Cl)cc1)N/N=C/c1ccc(OCC(=O)Nc2ccccc2)cc1 | 24 | -2 | 2 | 1 | 0 | 28* | 0 | 1
CCCN(C(=O)COC(=O)COc1c(C)cccc1C)c1c(N)n(Cc2ccccc2)c(=O)[nH]c1=O | · | · | 5 | 0 | -1 | 8 | · | ·
O=C(COC(=O)C1CC2CCCC(C1)C2=O)Nc1cccc(F)c1 (centres undefined) | 4 | 7 | 4 | · | 0 | 0 | · | ·
O=S(=O)(c1ccc2c(c1)OCCO2)N1CCCN(S(=O)(=O)c2c(F)cccc2F)CC1 | -4 | -2 | -2 | · | -1 | 5 | · | ·
O=C(NCCN1CCOCC1)C(=O)c1c[nH]c2ccccc12 | -2 | 0 | 1 | 3 | 1 | 30* | 2 | 2
Cc1ccc(Cn2cccc(-c3nc4ccccc4s3)c2=O)cc1 | -2 | -1 | 11 | 2 | 0 | 43* | -29 | -34
Cc1ccc(NC(=O)CNCc2cccs2)c(Br)c1 | -1 | 0 | · | 6 | 1 | · | · | ·
Fc1cccc(-c2cc3nc(-c4ccccc4)cc(N4CCC5(CC4)OCCO5)n3n2)c1 | -3 | -1 | 22* | -1 | -1 | 30* | -26 | -28
O=C(NNS(=O)(=O)c1ccc([N+](=O)[O-])cc1)C(=O)Nc1cccc(C(=O)O)c1 | -2 | 1 | -3 | 1 | 0 | -16 | · | ·
C=CCNC(=O)C(=O)Nc1cc2c3c(c1)CCC(=O)N3CCC2 | 0 | -1 | 4 | -1 | 0 | -9 | · | ·
Cn1cc(C(=O)N/N=C/c2c(O)ccc3ccccc23)ccc1=O | -1 | 0 | 4 | -1 | 0 | -12 | · | ·
